# Variants at the floor of the assay were thinned out.
# B1: tRNA (parent)
# chain: GUUCCGUUGGCGUAAUGGUAACGCGUCUCCCUCCUAAGGAGAAGACUGCGGGUUCGAGUCCCGUACGGAACG
# Variants of: B1
# Assay: yeast fitness relative to wild type (ratio to wild type); higher = fitter; tRNA-Arg(CCU), competitive growth, 37 C, YPD
# Summary of the method: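 Amplicons of the tRNA-Arg(CCU) gene were sequenced, 100-nucleotide paired-end, from the start population and from each end population of a pooled yeast competition. The competition, in six parallel replicates, lasted 24 hours in YPD at 37°C. Fitness relative to wild type was calculated from changes in genotype frequencies. Genotypes had to have ≥ 100 starting reads, and estimates < 0.5 were set to 0.5.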
row,Variant,yeast fitness
1,A14U C31A C60A,0.514
2,A14U C31A C61A,≤ 0.5
3,A14U C31G C61G A69G,≤ 0.5
4,A14U C31U C34A U64A,≤ 0.5
5,A14U C33A,0.629
6,A14U C33A A42C G52A,0.515
7,A14U C33A A69G,0.742
8,A14U C33G,≤ 0.5
9,A14U C33G A42C C49U C55G,≤ 0.5
10,A14U C33U,≤ 0.5
11,A14U C34A G48A U59C,0.541
12,A14U C34G A37C,≤ 0.5
13,A14U C34G A37C C62U,≤ 0.5
14,A14U C34G A43C C62A A70U,≤ 0.5
15,A14U C34G A43U C46A C62U A69C,≤ 0.5
16,A14U C34G C61A,≤ 0.5
17,A14U C34U A40U G50C,≤ 0.5
18,A14U C34U G39C,0.56
19,A14U C46G,0.612
20,A14U C49G C60A,≤ 0.5
21,A14U C49U C55U,≤ 0.5

row,Variant,yeast fitness
1,A14U C49U G52A,≤ 0.5
2,A14U C49U U54C,≤ 0.5
3,A14U C55A C62U C66U,0.553
4,A14U C55G C61G C66U,≤ 0.5
5,A14U C55U,≤ 0.5
6,A14U C60A,≤ 0.5
7,A14U C60G,≤ 0.5
8,A14U C60U C62U A70G,≤ 0.5
9,A14U C61U,0.591
10,A14U C62U,0.616
11,A14U C66A,0.508
12,A14U C66U,0.756
13,A14U G17A A43U,≤ 0.5
14,A14U G17A C22U,≤ 0.5
15,A14U G17A C22U C33G,0.567
16,A14U G17A C22U G63C,≤ 0.5
17,A14U G17A G23A,≤ 0.5
18,A14U G17A G23A G63A,≤ 0.5
19,A14U G17A G23A G68C,≤ 0.5
20,A14U G17A U59C C61U,0.653
21,A14U G17C,0.514

row,Variant,yeast fitness
1,A14U G17C A57G,0.505
2,A14U G17C U28C C30G G41C A42C U47C G50A C62A,≤ 0.5
3,A14U G17U C24A C30G,≤ 0.5
4,A14U G18A A21U A42G G68A,≤ 0.5
5,A14U G18A A40G C62A,≤ 0.5
6,A14U G18A U35A A57C C62U,≤ 0.5
7,A14U G18A U35A C46G A69U,0.591
8,A14U G18C A36G,≤ 0.5
9,A14U G18C G25A A70G,≤ 0.5
10,A14U G18C G39C C49G,≤ 0.5
11,A14U G18C U35G C49A C60G G68A,≤ 0.5
12,A14U G18C U35G C49A G68A,0.59
13,A14U G23A,≤ 0.5
14,A14U G23A A36G,≤ 0.5
15,A14U G23A A40U G48C C55U C61G,≤ 0.5
16,A14U G23A C27A G58C C61U,≤ 0.5
17,A14U G23A C29G C46A C55G,0.57
18,A14U G23A C29G C46A C55G A57U C62U,≤ 0.5
19,A14U G23A C29G C46A C55G G67A,≤ 0.5
20,A14U G23A U28A C30A,≤ 0.5
21,A14U G23A U64A C66A,≤ 0.5

row,Variant,yeast fitness
1,A14U G23C,0.508
2,A14U G23U G67C,≤ 0.5
3,A14U G23U U59A,≤ 0.5
4,A14U G25A C27U C55G,≤ 0.5
5,A14U G25C A45G A69U,≤ 0.5
6,A14U G25C C66U,≤ 0.5
7,A14U G38A,0.573
8,A14U G38A G58A,≤ 0.5
9,A14U G38C C62A G67C,≤ 0.5
10,A14U G44A,0.582
11,A14U G44C,0.673
12,A14U G48A,0.931
13,A14U G48C A70C,≤ 0.5
14,A14U G48C C66A,≤ 0.5
15,A14U G48U,0.567
16,A14U G50C A57G,≤ 0.5
17,A14U G50U,0.601
18,A14U G51A C61G,0.602
19,A14U G52A,≤ 0.5
20,A14U G52A G56A,≤ 0.5

# Source: the RNAGym collection of RNA variant scans (doi:10.1126/science.aae0568)
